Measured values published in ChEMBL document CHEMBL1143625, “Bisphosphonate inhibitors of Toxoplasma gondi growth: in vitro, QSAR, and in vivo investigations” (J Med Chem, 2005).

Tests used:
HFF [1] = assay: Inhibitory concentration against the growth of Toxoplasma gondii overexpressing FPPS enzyme in human foreskin fibroblast monolayer cells; (control = 2.2 uM, experiment 1); type: functional, cell-based
Summary of the method: (§1)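 FPPS-overexpressing T. gondii line: 2F clone tachyzoites (beta-galactosidase) electroporated with 50 µg ptubTgFPPS-FLAG/sagCAT. Stable lines were selected with 20 µM chloramphenicol and cloned by limiting dilution, giving 4-5-fold more FPPS by Western blot. Assay: compounds serially diluted in medium on confluent HFF; 10^4 tachyzoites/mL (filtered 3 µm, needle-passed); 48 h at 37 °C. Lysis, then CPRG read at 570 nm; IC50 from rectangular hyperbolic fit of % inhibition.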

HFF [2] = assay: Inhibitory concentration against the growth of Toxoplasma gondii overexpressing FPPS enzyme in human foreskin fibroblast monolayer cells; (control = 2.5 uM, experiment 2); type: functional, cell-based; summary of the method: as §1
[3] = In vitro inhibitory concentration against the growth of Toxoplasma gondii in human foreskin fibroblast monolayer cells (HFF cells); type: functional, cell-based
Summary of the method: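 T. gondii 2F clone tachyzoites expressing β-galactosidase, kept in HFF in DMEM with 10% FBS, 2 mM glutamine and 1 mM pyruvate. Confluent HFF monolayers were given serially diluted drug in medium, then 10^4 filtered, needle-passed tachyzoites/mL, and held 48 h at 37 °C. Cells were lysed at 50 °C, and CPRG turnover was read at 570 nm. IC50 came from a hyperbolic fit of % inhibition against concentration.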

HFF [4] = assay: Inhibitory concentration against the growth of Toxoplasma gondii overexpressing FPPS enzyme in human foreskin fibroblast monolayer cells; (control = 2.4 uM, experiment 3); type: functional, cell-based; summary of the method: as §1
[5] = Therapeutic index (TI) value as ratio of lethal dose (LD50) to the inhibitory concentration (IC50); type: cell-based; details: human, KB cells; read-out: TI
KB = assay: Lethal dose required to inhibit the growth of human KB (nasopharyngeal carcinoma) cell line; type: functional; details: read-out: LD50 (the source's name)
HFF [6] = assay: Inhibitory concentration against the growth of Toxoplasma gondii overexpressing FPPS enzyme in human foreskin fibroblast monolayer cells; (control = 0.12 uM, experiment 1); type: functional, cell-based; summary of the method: as §1
HFF [7] = assay: Inhibitory concentration against the growth of Toxoplasma gondii overexpressing FPPS enzyme in human foreskin fibroblast monolayer cells; (control = 0.30 uM, experiment 2); type: functional, cell-based; summary of the method: as §1
HFF [8] = assay: Inhibitory concentration against the growth of Toxoplasma gondii overexpressing FPPS enzyme in human foreskin fibroblast monolayer cells; (control = 0.28 uM, experiment 3); type: functional, cell-based; summary of the method: as §1
HFF [9] = assay: Inhibitory concentration against the growth of Toxoplasma gondii overexpressing FPPS enzyme in human foreskin fibroblast monolayer cells; (control = 0.62 uM, experiment 1); type: functional, cell-based; summary of the method: as §1
HFF [10] = assay: Inhibitory concentration against the growth of Toxoplasma gondii overexpressing FPPS enzyme in human foreskin fibroblast monolayer cells; (control = 0.15 uM, experiment 2); type: functional, cell-based; summary of the method: as §1
HFF [11] = assay: Inhibitory concentration against the growth of Toxoplasma gondii overexpressing FPPS enzyme in human foreskin fibroblast monolayer cells; (control = 0.55 uM, experiment 3); type: functional, cell-based; summary of the method: as §1
HFF [12] = assay: Inhibitory concentration against the growth of Toxoplasma gondii overexpressing FPPS enzyme in human foreskin fibroblast monolayer cells; (control = 0.29 uM); type: functional, cell-based; summary of the method: as §1
HFF [13] = assay: Inhibitory concentration against the growth of Toxoplasma gondii overexpressing FPPS enzyme in human foreskin fibroblast monolayer cells; (control = 0.60 uM, experiment 1); type: functional, cell-based; summary of the method: as §1
HFF [14] = assay: Inhibitory concentration against the growth of Toxoplasma gondii overexpressing FPPS enzyme in human foreskin fibroblast monolayer cells; (control = 0.79 uM, experiment 3); type: functional, cell-based; summary of the method: as §1
HFF [15] = assay: Inhibitory concentration against the growth of Toxoplasma gondii overexpressing FPPS enzyme in human foreskin fibroblast monolayer cells; (control = 1.1 uM, experiment 2); type: functional, cell-based; summary of the method: as §1

SMILES	IC50 [3] [µM]	selectivity ratio [5]	CC50 (KB) [µM]	other results
CCCCCCCCC(O)(P(=O)(O)O)P(=O)(O)O	2.38	–	–	IC50 (HFF [1]): 3.3 µM; IC50 (HFF [2]): 5.8 µM; IC50 (HFF [4]): 5.8 µM
O=P(O)(O)C(Nc1ccnc(O)c1)P(=O)(O)O	17.4	14.8	257	–
O=P(O)(O)C(O)(CC1=NC=NC1)P(=O)(O)O	6.7	6.12	41	–
O=P(O)(O)C(Sc1ccccn1)P(=O)(O)O	51.2	–	–	–
O=[N+]([O-])c1cccc(CC(O)(P(=O)(O)O)P(=O)(O)O)c1	47.9	–	–	–
Cc1cccc(CC(O)(P(=O)(O)O)P(=O)(O)O)c1	36.4	–	–	–
O=P(O)(O)C(Nc1cccc(Cc2ccccc2)c1)P(=O)(O)O	56.2	–	–	–
O=P(O)(O)C(O)(Cc1cccc2ccccc12)P(=O)(O)O	68.8	–	–	–
C[C@H](NC(P(=O)(O)O)P(=O)(O)O)c1cccc2ccccc12	55.1	–	–	–
CCc1cccc(NC(P(=O)(O)O)P(=O)(O)O)n1	218	–	–	–
O=P(O)(O)C(O)(Cn1cnc2ccccc21)P(=O)(O)O	4.5	–	–	–
CCC(C)NC(P(=O)(O)O)P(=O)(O)O (stereo not drawn)	164	–	–	–
O=P(O)(O)C(Nc1nccc2ccccc12)P(=O)(O)O	20.9	32.2	673	–
O=P(O)(O)C(Nc1ccccn1)P(=O)(O)O	44.6	10.4	465	–
Cc1csc(NC(P(=O)(O)O)P(=O)(O)O)n1	30.9	–	–	–
O=P(O)(O)C(O)(CCc1cccnc1)P(=O)(O)O	147	> 5.46	> 804	–
CCCCCCCC(O)(P(=O)(O)O)P(=O)(O)O	13.8	21.9	302	–
NCCCCC(O)(P(=O)(O)O)P(=O)(O)O	126	0.72	91	–
CCCCCCCCCCC(O)(P(=O)(O)O)P(=O)(O)O	0.28	> 2950	> 826	IC50 (HFF [6]): 1.1 µM; IC50 (HFF [7]): 1.2 µM; IC50 (HFF [8]): 1.7 µM
CCCCC(O)(P(=O)(O)O)P(=O)(O)O	150	> 6.95	> 1040	–
O=P(O)(O)C(Nc1cccnc1)P(=O)(O)O	42	18.6	782	–

SMILES	IC50 [3] [µM]	selectivity ratio [5]	CC50 (KB) [µM]	other results
CC(C)(C)c1cccc(NC(P(=O)(O)O)P(=O)(O)O)c1	157	–	–	–
CC1CCCCN1C(P(=O)(O)O)P(=O)(O)O (stereo not drawn)	132	–	–	–
CC(C)c1cccc(NC(P(=O)(O)O)P(=O)(O)O)c1	160	–	–	–
CN(Cc1ccccc1)C(P(=O)(O)O)P(=O)(O)O	76.7	–	–	–
Cc1ccnc(N(Cc2ccccc2)C(P(=O)(O)O)P(=O)(O)O)c1	226	–	–	–
C[C@@H](NC(P(=O)(O)O)P(=O)(O)O)c1cccc2ccccc12	63.2	–	–	–
Nc1ccc(CC(O)(P(=O)(O)O)P(=O)(O)O)cc1	80.3	2.71	218	–
O=P(O)(O)C(O)(Cc1ccccn1)P(=O)(O)O	8.11	1.71	13.9	–
O=P(O)(O)C(N1CCCCC1)P(=O)(O)O	51.2	> 21.9	> 1120	–
Cc1cc(C)nc(NC(P(=O)(O)O)P(=O)(O)O)c1	235	2.7	633	–
CCCCCCCCCC(O)(P(=O)(O)O)P(=O)(O)O	0.55	> 1620	> 892	IC50 (HFF [9]): 1.9 µM; IC50 (HFF [10]): 0.57 µM; IC50 (HFF [11]): 1.7 µM
Cc1cccnc1NC(P(=O)(O)O)P(=O)(O)O	44.5	4.02	179	–
CCCCCCC(O)(P(=O)(O)O)P(=O)(O)O	25.3	4.23	107	–
O=P(O)(O)C(O)(CSc1ccncc1)P(=O)(O)O	72.5	> 10.3	> 746	–
Cc1ccnc(NC(P(=O)(O)O)P(=O)(O)O)c1	59	2.32	137	–
O=P(O)(O)C(O)(Cc1ccncc1)P(=O)(O)O	3.5	48.9	171	–
CCC(C)CNC(P(=O)(O)O)P(=O)(O)O (stereo not drawn)	36.6	10.8	394	–
O=P(O)(O)C(O)(Cc1ccccc1)P(=O)(O)O	90.2	> 10.3	> 931	–
O=P(O)(O)C(Nc1ccc(Cl)cc1Cl)P(=O)(O)O [2,4-DICHLOROPHENYLAMINOMETHYLENEBISPHOSPHONIC ACID]	154	–	–	–
CCCCN(CC)C(P(=O)(O)O)P(=O)(O)O [(BUTYL(ETHYL)AMINO)METHYLENEDIPHOSPHONIC ACID]	132	> 7.99	> 1060	–
CCCCNC(P(=O)(O)O)P(=O)(O)O [(BUTYLAMINO)METHYLENEDIPHOSPHONIC ACID]	76.1	2.78	212	–

SMILES	IC50 [3] [µM]	selectivity ratio [5]	CC50 (KB) [µM]	other results
O=P(O)(O)C(NC1CCC1)P(=O)(O)O [(CYCLOBUTYLAMINO)METHYLENEDIPHOSPHONIC ACID]	121	2.15	260	–
O=P(O)(O)C(NC1CCCCCCC1)P(=O)(O)O [(CYCLOOCTYLAMINO)METHYLENEDIPHOSPHONIC ACID]	43.2	8.19	354	–
O=P(O)(O)C(NC1CCCC1)P(=O)(O)O [(CYCLOPENTYLAMINO)METHYLENEDIPHOSPHONIC ACID]	68.4	9.19	629	–
O=P(O)(O)C(NC1CC1)P(=O)(O)O [(CYCLOPROPYLAMINO)METHYLENEDIPHOSPHONIC ACID]	23.1	10.7	246	–
O=P(O)(O)C(N(C1CCCCC1)C1CCCCC1)P(=O)(O)O [(DICYCLOHEXYLAMINO)METHYLENEDIPHOSPHONIC ACID]	42.1	> 20.1	> 844	–
CC(C)CCNC(P(=O)(O)O)P(=O)(O)O [(ISOPENTYLAMINO)METHYLENEDIPHOSPHONIC ACID]	135	3.56	480	–
CCCCCCCCCNC(P(=O)(O)O)P(=O)(O)O [(NONYLAMINO)METHYLENEDIPHOSPHONIC ACID]	8.89	> 103	> 919	–
CCCNC(P(=O)(O)O)P(=O)(O)O [(PROPYLAMINO)METHYLENEDIPHOSPHONIC ACID]	69.2	7.21	499	–
NCCCC(O)(P(=O)(O)O)P(=O)(O)O [ALENDRONIC ACID]	109	–	–	–
O=C1C(O)=C([C@H]2CC[C@H](c3ccc(Cl)cc3)CC2)C(=O)c2ccccc21 [ATOVAQUONE]	–	–	–	IC50 (HFF [12]): 0.28 µM
CCCCCN(C)CCC(O)(P(=O)(O)O)P(=O)(O)O [IBANDRONIC ACID]	54.9	0.19	10.4	–
O=P(O)(O)C(NC1CCCCCC1)P(=O)(O)O [INCADRONIC ACID]	39.6	4.19	166	–
O=P(O)(O)C(O)(Cc1cnc2ccccn12)P(=O)(O)O [MINODRONIC ACID]	1.88	–	–	–
O=P(O)(O)C(N1CCCCCC1)P(=O)(O)O [N-(HEXAMETHYLENEIMINO)METHYLENEBISPHOSPHONIC ACID]	89.8	> 12.2	> 1100	–
NCCCCCC(O)(P(=O)(O)O)P(=O)(O)O [NERIDRONIC ACID]	59.7	11.4	680	–
NCCC(O)(P(=O)(O)O)P(=O)(O)O [PAMIDRONIC ACID]	38	4.11	156	–
O=P(O)(O)C(O)(Cc1cccnc1)P(=O)(O)O [RISEDRONIC ACID]	2.4	106	255	–
O=P(O)(O)C(N1CCSCC1)P(=O)(O)O [THIOMORPHOLINOMETHYLENEDIPHOSPHONIC ACID]	161	> 6.73	> 1080	–
O=P(O)(O)C(O)(Cn1ccnc1)P(=O)(O)O [ZOLEDRONIC ACID]	0.79	80.9	63.7	IC50 (HFF [13]): 7.8 µM; IC50 (HFF [14]): 7.8 µM; IC50 (HFF [15]): 8.3 µM
